# According to ChEMBL document CHEMBL4052618, “Design, synthesis, SAR discussion, in vitro and in vivo evaluation of novel selective EGFR modulator to inhibit L858R/T790M double mutants” (Eur J Med Chem, 2017):
# Experiments:
# [1] = Half life in monkey liver microsomes; format: ADME, Macaca mulatta, microsome; conditions: rhesus monkey
# [2] = biological target: Serine/threonine-protein kinase Nek2 (Homo sapiens) (UniProt P51955); assay: Inhibition of NEK2 (unknown origin) at 1 uM relative to control
# [3] = system: RAF proto-oncogene serine/threonine-protein kinase (Homo sapiens), P04049 [Y340D,Y341D]; assay: Inhibition of RAF1 Y340D/Y341D double mutant (unknown origin) at 1 uM relative to control
# RAF proto-oncogene serine/threonine-protein kinase (Homo sapiens), P04049 [Y340D,Y341D], sequence (P04049 whole entry Y340D/Y341D): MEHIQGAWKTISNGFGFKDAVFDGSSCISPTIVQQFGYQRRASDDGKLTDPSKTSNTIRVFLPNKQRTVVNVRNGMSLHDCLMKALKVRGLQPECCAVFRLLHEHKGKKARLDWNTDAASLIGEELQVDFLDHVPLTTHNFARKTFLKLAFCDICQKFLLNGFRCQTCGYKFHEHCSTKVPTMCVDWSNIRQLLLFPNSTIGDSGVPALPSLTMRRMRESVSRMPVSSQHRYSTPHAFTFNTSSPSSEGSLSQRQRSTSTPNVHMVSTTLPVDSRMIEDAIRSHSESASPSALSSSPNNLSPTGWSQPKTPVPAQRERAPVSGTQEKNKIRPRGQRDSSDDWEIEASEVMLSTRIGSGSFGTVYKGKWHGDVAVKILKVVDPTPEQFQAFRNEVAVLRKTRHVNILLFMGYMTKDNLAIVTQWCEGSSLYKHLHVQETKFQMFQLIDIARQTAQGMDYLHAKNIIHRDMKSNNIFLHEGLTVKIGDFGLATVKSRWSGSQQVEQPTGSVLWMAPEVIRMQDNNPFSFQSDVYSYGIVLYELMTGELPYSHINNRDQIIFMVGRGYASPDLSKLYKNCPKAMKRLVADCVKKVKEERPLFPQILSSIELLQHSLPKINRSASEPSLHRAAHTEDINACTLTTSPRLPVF
# [4] = biological target: Inhibitor of nuclear factor kappa-B kinase subunit alpha (Homo sapiens) (UniProt O15111); assay: Inhibition of CHUK (unknown origin) at 1 uM relative to control
# Inhibitor of nuclear factor kappa-B kinase subunit alpha (Homo sapiens), sequence (O15111 whole entry): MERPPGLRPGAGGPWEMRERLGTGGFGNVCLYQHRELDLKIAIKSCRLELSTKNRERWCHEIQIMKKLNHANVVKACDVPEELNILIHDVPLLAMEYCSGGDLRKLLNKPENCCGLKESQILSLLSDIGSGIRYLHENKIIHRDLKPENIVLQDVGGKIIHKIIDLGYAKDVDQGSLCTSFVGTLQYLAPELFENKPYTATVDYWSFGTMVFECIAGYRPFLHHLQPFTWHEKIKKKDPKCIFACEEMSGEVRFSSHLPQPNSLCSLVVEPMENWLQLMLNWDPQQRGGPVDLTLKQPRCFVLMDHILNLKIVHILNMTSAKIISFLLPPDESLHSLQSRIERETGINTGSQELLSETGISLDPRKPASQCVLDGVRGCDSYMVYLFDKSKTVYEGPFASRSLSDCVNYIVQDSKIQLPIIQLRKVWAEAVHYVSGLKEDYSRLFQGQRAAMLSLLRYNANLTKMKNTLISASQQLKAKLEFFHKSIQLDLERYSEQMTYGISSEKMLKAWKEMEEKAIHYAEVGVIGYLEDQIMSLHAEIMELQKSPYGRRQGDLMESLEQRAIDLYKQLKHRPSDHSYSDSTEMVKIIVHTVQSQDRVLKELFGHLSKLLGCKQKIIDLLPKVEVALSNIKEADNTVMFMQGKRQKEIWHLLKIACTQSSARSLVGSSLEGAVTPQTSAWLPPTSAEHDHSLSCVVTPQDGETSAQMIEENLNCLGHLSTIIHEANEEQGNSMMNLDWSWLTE
# [5] = biological target: ALK tyrosine kinase receptor (Homo sapiens) (UniProt Q9UM73); assay: Inhibition of ALK (unknown origin) at 1 uM relative to control
# ALK tyrosine kinase receptor (Homo sapiens), sequence (Q9UM73 19-1620 limits assumed): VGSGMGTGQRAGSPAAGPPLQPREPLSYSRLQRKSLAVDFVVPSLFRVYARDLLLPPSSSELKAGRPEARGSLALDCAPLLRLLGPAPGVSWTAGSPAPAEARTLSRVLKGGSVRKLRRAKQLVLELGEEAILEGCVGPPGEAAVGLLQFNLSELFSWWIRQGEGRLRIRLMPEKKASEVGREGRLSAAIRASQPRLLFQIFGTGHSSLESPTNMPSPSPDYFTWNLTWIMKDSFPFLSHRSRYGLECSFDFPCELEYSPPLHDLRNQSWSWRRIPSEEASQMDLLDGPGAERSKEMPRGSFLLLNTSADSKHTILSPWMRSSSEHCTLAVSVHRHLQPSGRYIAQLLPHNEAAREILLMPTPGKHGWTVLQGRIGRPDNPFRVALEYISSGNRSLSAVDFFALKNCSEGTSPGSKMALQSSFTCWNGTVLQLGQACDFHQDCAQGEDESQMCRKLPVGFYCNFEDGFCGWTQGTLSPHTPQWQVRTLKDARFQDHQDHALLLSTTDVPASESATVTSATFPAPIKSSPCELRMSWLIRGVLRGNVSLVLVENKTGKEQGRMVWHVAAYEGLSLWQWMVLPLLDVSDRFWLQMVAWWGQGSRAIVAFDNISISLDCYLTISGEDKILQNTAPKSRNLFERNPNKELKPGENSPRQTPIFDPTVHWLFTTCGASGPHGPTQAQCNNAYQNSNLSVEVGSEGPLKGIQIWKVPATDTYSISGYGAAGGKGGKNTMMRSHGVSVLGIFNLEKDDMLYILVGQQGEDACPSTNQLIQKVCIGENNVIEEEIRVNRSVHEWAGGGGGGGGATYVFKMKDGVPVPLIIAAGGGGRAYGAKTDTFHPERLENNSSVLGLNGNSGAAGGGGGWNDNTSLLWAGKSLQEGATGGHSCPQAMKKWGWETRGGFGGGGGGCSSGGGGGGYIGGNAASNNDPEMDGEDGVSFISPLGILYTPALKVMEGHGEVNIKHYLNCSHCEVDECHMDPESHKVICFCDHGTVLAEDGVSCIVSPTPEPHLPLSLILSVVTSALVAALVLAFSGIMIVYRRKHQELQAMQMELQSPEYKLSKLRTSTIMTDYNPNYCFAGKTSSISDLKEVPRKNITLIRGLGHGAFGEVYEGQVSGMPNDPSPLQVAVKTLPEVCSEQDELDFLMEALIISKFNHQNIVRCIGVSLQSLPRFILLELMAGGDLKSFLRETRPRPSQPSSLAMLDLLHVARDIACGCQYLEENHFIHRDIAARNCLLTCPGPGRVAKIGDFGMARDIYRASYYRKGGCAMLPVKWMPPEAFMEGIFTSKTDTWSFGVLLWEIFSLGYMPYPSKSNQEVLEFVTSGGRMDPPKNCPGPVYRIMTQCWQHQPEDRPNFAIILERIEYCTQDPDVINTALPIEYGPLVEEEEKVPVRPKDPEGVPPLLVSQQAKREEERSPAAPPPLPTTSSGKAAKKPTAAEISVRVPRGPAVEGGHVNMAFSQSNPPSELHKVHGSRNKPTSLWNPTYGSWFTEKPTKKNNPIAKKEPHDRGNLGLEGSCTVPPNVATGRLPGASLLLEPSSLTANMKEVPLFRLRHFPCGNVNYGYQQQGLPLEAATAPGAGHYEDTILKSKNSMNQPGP
# [6] = biological target: Tyrosine-protein kinase Blk (Homo sapiens) (UniProt P51451); assay: Inhibition of BLK (unknown origin) at 1 uM relative to control
# [7] = biological target: Epidermal growth factor receptor (Homo sapiens, UniProt P00533); assay: Inhibition of human recombinant cytoplasmic GST-tagged EGFR (668 to 1210 residues) expressed in baculovirus using TK-substrate-biotin preincubated for 15 mins followed by substrate addition measured after 60 mins by FRET-based Z'-Lyte assay; conditions: read-out: IC50
# NCI-H1975 [8] = assay: In vivo anti tumor activity against human NCI-H1975 cells xenografted in nude C.B-17 SCID mouse model assessed as tumor volume at 10 mg/kg, ig for 18 days measured twice a week (reference value: 948.05 mm3); format: functional
# [9] = AUC (0 to infinity) in Sprague-Dawley rat at 1 mg/kg, iv by LC-MS/MS analysis; format: ADME, organism-based; design: dose 1 mg/kg, time infinity, route intravenous; conditions: in vivo
# [10] = biological target: CDK2/Cyclin A2 (Homo sapiens) (UniProt P24941+P20248); assay: Inhibition of CDK2/cyclin A (unknown origin) at 1 uM relative to control; format: protein-complex assay
# [11] = biological target: Protein-tyrosine kinase 6 (Homo sapiens) (UniProt Q13882); assay: Inhibition of PTK6 (unknown origin) at 1 uM relative to control
# Protein-tyrosine kinase 6 (Homo sapiens), sequence (Q13882 whole entry, looked up): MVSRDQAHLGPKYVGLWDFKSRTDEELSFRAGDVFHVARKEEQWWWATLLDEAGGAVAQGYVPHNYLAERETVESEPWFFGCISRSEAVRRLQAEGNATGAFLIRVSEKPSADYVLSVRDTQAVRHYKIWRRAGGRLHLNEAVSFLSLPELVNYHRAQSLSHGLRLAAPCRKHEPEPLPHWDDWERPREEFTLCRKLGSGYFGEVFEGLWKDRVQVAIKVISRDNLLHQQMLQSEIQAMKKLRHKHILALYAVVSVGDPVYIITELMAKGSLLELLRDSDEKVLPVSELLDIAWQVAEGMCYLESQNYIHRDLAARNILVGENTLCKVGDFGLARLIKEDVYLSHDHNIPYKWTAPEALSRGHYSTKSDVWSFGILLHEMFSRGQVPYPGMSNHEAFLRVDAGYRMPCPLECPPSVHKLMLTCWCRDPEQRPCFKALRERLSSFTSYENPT
# NCI-H1975 [12] = assay: In vivo anti tumor activity against human NCI-H1975 cells xenografted in nude C.B-17 SCID mouse model assessed as tumor growth inhibition at 10 mg/kg, ig for 18 days measured twice a week relative to control; format: functional; conditions: NCI-H1975, po, 432 h, read-out: TGI
# Outline: (§1)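 H1975 s.c. xenografts (5 × 10^6 cells) were grown in C.B-17 SCID mice and randomized at 100-150 mm3 (n = 9). Mice were dosed intragastrically once daily for 18 days against a PBS control. TGI% = (TWcontrol − TWtreatment)/TWcontrol × 100, where TW is the mean tumor weight on day 18.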
# [13] = biological target: Proto-oncogene tyrosine-protein kinase ROS (Homo sapiens) (UniProt P08922); assay: Inhibition of ROS1 (unknown origin) at 1 uM relative to control
# [14] = Half life in human hepatocytes; format: ADME, cell-based, Hepatocyte
# [15] = Half life in dog liver microsomes; format: ADME, Canis lupus familiaris, microsome
# [16] = biological target: Hepatocyte growth factor receptor (Homo sapiens) (UniProt P08581); assay: Inhibition of MET (cMet) (unknown origin) at 1 uM relative to control
# [17] = biological target: Receptor-type tyrosine-protein kinase FLT3 (Homo sapiens) (UniProt P36888); assay: Inhibition of FLT3 (unknown origin) at 1 uM relative to control
# NCI-H1975 [18] = assay: In vivo anti tumor activity against human NCI-H1975 cells xenografted in nude C.B-17 SCID mouse model assessed as tumor growth inhibition at 20 mg/kg, ig for 18 days measured twice a week relative to control; format: functional; conditions: NCI-H1975, po, 432 h, read-out: TGI; outline: as §1
# [19] = biological target: Ribosomal protein S6 kinase beta-1 (Homo sapiens) (UniProt P23443); assay: Inhibition of RPS6KB1 (unknown origin) at 1 uM relative to control
# Ribosomal protein S6 kinase beta-1 (Homo sapiens), sequence (P23443 whole entry, looked up): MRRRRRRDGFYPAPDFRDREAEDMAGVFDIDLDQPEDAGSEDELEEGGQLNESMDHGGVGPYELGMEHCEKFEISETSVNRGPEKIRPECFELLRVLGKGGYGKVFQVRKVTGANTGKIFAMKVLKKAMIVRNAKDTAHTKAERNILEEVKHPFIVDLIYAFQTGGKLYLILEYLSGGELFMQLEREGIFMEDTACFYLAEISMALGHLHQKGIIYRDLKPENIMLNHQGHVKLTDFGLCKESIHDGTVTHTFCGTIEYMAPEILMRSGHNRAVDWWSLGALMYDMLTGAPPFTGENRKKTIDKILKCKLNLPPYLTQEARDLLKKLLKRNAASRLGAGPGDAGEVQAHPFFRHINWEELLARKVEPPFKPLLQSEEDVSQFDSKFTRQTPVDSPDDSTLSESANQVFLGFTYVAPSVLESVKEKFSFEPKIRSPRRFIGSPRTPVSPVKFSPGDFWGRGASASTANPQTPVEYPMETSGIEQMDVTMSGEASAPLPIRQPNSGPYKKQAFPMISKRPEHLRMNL
# [20] = biological target: Fibroblast growth factor receptor 3 (Homo sapiens) (UniProt P22607); assay: Inhibition of FGFR3 (unknown origin) at 1 uM relative to control
# [21] = Intrinsic clearance in monkey liver microsomes; format: ADME, Macaca mulatta, microsome; conditions: rhesus monkey, read-out: CLH
# NCI-H1975 [22] = assay: In vivo anti tumor activity against human NCI-H1975 cells xenografted in nude C.B-17 SCID mouse model assessed as tumor volume at 20 mg/kg, ig for 18 days measured twice a week (reference value: 948.05 mm3); format: functional
# [23] = AUC (0 to 24 hrs) in Sprague-Dawley rat at 10 mg/kg, po administered via gavage by LC-MS/MS analysis; format: ADME, organism-based; design: time < 24 hr, dose 10 mg/kg, route oral; conditions: in vivo
# Mus musculus = assay: Toxicity in nude C.B-17 SCID mouse model xenografted with human NCI-H1975 cells assessed as loss of body weight at 5 to 20 mg/kg, ig for 18 days; format: organism-based; conditions: in vivo, po, 432 h
# Outline: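 H1975 xenografts were set up by subcutaneous inoculation of 5 × 10^6 cells into C.B-17 SCID mice. At a mean tumor volume of 100-150 mm3, mice were randomized into groups of n = 9. They were dosed intragastrically once daily for 18 days at 5, 10 or 20 mg/kg, given as 0.1 mL/10 g body weight. The control group received PBS, and tumors were caliper-measured twice weekly.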
# [24] = biological target: Leucine-rich repeat serine/threonine-protein kinase 2 (Homo sapiens) (UniProt Q5S007); assay: Inhibition of LRRK2 (unknown origin) at 1 uM relative to control
# [25] = biological target: Tyrosine-protein kinase JAK3 (Homo sapiens) (UniProt P52333); assay: Inhibition of JAK3 (unknown origin) at 1 uM relative to control
# Tyrosine-protein kinase JAK3 (Homo sapiens), sequence (P52333 whole entry, canonical isoform): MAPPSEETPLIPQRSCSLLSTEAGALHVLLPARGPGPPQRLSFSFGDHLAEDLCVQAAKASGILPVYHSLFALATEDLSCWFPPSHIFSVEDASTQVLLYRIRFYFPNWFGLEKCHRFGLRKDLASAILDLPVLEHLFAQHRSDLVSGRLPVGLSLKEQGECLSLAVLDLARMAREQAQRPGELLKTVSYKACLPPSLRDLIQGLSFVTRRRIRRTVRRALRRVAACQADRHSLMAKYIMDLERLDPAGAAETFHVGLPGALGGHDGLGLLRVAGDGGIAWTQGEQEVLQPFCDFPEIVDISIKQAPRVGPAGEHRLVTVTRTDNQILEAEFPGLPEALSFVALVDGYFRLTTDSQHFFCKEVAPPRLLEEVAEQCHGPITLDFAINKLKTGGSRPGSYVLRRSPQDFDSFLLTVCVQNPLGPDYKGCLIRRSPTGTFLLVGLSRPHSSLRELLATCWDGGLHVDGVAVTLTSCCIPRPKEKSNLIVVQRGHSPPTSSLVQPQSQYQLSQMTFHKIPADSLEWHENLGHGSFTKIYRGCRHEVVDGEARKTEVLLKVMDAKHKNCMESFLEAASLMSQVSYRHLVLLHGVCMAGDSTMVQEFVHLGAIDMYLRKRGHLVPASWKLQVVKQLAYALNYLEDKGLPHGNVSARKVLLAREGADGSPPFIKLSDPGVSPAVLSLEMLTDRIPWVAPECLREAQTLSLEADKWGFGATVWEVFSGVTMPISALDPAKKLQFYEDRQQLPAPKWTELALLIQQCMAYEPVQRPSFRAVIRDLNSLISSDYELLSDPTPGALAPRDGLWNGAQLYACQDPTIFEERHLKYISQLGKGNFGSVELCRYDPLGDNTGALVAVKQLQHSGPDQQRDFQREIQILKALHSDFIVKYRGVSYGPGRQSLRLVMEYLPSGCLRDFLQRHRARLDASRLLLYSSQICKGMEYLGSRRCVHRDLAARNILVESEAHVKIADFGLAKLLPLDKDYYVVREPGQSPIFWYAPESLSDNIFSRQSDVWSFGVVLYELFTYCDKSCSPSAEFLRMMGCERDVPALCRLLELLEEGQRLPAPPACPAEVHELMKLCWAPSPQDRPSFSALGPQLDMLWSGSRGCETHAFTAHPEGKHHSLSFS
# [26] = biological target: Casein kinase I isoform alpha (Homo sapiens) (UniProt P48729); assay: Inhibition of CSNK1A1 (unknown origin) at 1 uM relative to control
# [27] = biological target: Tyrosine-protein kinase Yes (Homo sapiens) (UniProt P07947); assay: Inhibition of YES1 (unknown origin) at 1 uM relative to control
# [28] = biological target: Tyrosine-protein kinase TXK (Homo sapiens) (UniProt P42681); assay: Inhibition of TXK (unknown origin) at 1 uM relative to control
# [29] = biological target: Serine/threonine-protein kinase Chk2 (Homo sapiens) (UniProt O96017); assay: Inhibition of CHEK2 (CHK2) (unknown origin) at 1 uM relative to control
# [30] = biological target: cGMP-dependent protein kinase 1 (Homo sapiens) (UniProt Q13976); assay: Inhibition of PRKG1 (unknown origin) at 1 uM relative to control
# [31] = biological target: Non-receptor tyrosine-protein kinase TYK2 (Homo sapiens) (UniProt P29597); assay: Inhibition of TYK2 (unknown origin) at 1 uM relative to control
# [32] = Half life in Sprague-Dawley rat at 1 mg/kg, iv by LC-MS/MS analysis; format: ADME, organism-based; conditions: in vivo
# Outline: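 Male Sprague-Dawley rats (200-240 g) were dosed either by tail vein at 1 mg/kg in 2% DMSO/20% PEG400/78% buffered saline or by oral gavage at 10 mg/kg in 0.5% methylcellulose. Blood was drawn by orbital sinus puncture at 2 min to 24 h into heparin, and plasma was analysed by LC/MS/MS in SRM mode. Parameters came from non-compartmental analysis.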
smiles,measurement,setting,value
C=CC(=O)Nc1cc(Nc2nccc(-c3cn4c5c(cccc35)CCC4)n2)c(OC)cc1N(C)CCN(C)C,half-life,[1],0.482 h
same,inhibition,[2],7%
same,inhibition,[3],8%
same,inhibition,[4],14%
same,inhibition,[5],84%
same,inhibition,[6],85%
same,IC50,[7],21.6 nM
same,Activity,NCI-H1975 [8],239.33 mm3
same,AUC(0-inf),[9],194 ng·h/mL
same,inhibition,[10],7%
same,inhibition,[11],83%
same,inhibition in vivo at 10 mg/kg,NCI-H1975 [12],83.5%
same,inhibition,[13],94%
same,half-life,[14],2.31 h
same,half-life,[15],0.525 h
same,inhibition,[16],-2%
same,inhibition,[17],56%
same,inhibition in vivo at 20 mg/kg,NCI-H1975 [18],96.3%
same,inhibition,[19],-10%
same,inhibition,[20],9%
same,CLint scaled,[21],64.8 mL/min/kg
same,Activity,NCI-H1975 [22],113.52 mm3
same,AUC(0-t) at 24 h,[23],995 ng·h/mL
same,Activity,Mus musculus,Non-Toxic
same,inhibition,[24],90%
same,inhibition,[25],89%
same,inhibition,[26],-4%
same,inhibition,[27],10%
same,inhibition,[28],88%
same,inhibition,[29],-2%
same,inhibition,[30],5%
same,inhibition,[31],14%
same,half-life,[32],4.5 h
